Structures are written as SMILES. The source made the active and inactive calls. The calls are words filed in the database; no cut-off is given here.

Data set [1] concerns SK-BR-3. As to the kind of experiment: Cellular uptake in human SKBR3 cells overexpressing HER2 at 0.4 uM after 48 hrs by lyso tracking-based confocal microscopic analysis. The format is ADME, cell-based. Conditions: sk-br-3, 48 h. A digest of the protocol: (§1)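 SKBR-3 cells in chamber wells given 0.4 μM BODIPY conjugate at 37 °C for 24 or 48 h, PBS-washed and fixed in ice-cold methanol at −20 °C for 5 min. Membrane tracker (5 min) or Lyso tracker (30 min) in serum-free medium added at 37 °C. Mounted slides imaged by confocal microscopy at 40X under oil with argon and HeNe lasers to assess co-localization.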

Data set [2] is described as follows: Cellular uptake in human SKBR3 cells plasma membrane overexpressing HER2 at 0.4 uM after 24 hrs by membrane tracking-based confocal microscopic analysis. The format is ADME, cell-based. Conditions: sk-br-3, 24 h. An outline of the steps: as §1
Data set [3] has as its system SK-BR-3. Put plainly: Cellular uptake in human SKBR3 cells overexpressing HER2 at 1 to 10 uM by fluorescence plate reader analysis. The format is ADME, cell-based. Conditions: sk-br-3, 10 µM, TDE = time-dependent effect. A digest of the protocol:
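Fluorescent BODIPY conjugate diluted in McCoy's medium to 1 and 10 μM and added to SKBR-3 cells (10,000/well, grown 24 h) at 37 °C. At 0, 12, 24, 36, 48 and 72 h, medium removed and cells washed twice with PBS. Cell-associated fluorescence read on a plate reader at 490/530 nm excitation/emission.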

In data set [4] the target is Receptor tyrosine-protein kinase erbB-2 (Homo sapiens) (UniProt P04626). Put plainly: Binding affinity to HER2 extracellular domain in human SKBR3 cells assessed as inhibition of EGFR binding. The format is cell-based. Conditions: SK-BR-3.
Receptor tyrosine-protein kinase erbB-2 (Homo sapiens), sequence (P04626 whole entry, the tested form may be a part): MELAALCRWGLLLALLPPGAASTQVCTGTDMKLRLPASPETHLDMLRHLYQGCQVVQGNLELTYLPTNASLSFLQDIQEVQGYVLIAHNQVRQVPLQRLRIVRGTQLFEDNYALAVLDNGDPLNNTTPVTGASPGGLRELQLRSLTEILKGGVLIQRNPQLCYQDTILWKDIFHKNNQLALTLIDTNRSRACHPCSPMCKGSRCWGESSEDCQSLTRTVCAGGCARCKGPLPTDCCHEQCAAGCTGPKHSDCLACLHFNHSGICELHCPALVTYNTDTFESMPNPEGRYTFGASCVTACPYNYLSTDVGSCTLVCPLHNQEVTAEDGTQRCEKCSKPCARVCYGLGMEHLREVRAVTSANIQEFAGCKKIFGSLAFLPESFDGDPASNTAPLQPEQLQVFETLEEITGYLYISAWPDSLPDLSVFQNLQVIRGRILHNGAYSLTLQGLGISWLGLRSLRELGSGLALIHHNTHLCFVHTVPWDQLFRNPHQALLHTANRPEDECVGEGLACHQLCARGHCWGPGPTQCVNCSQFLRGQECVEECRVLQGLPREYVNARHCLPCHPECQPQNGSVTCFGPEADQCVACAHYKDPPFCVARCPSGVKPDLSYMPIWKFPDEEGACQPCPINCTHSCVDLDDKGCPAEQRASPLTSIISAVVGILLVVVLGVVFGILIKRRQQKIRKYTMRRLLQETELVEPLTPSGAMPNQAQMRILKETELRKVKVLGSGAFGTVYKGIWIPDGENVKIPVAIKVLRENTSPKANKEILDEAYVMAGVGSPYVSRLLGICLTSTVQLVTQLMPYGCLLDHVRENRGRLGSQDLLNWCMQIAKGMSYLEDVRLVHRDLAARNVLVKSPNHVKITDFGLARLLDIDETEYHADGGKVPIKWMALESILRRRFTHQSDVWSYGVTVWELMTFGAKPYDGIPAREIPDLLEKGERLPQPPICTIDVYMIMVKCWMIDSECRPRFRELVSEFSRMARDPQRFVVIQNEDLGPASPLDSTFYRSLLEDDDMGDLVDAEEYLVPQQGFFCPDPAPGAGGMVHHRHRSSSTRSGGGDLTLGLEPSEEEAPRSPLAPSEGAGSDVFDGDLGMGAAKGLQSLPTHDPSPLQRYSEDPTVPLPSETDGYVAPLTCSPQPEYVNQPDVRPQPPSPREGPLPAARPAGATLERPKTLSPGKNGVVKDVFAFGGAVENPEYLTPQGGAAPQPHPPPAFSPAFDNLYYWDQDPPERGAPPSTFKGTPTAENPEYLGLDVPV
Data set [5] has the same target. Put plainly: Inhibition of HER2 kinase domain phosphorylation in human SKBR3 cells at 0.4 uM after 18 hrs by Western blot analysis. The format is cell-based. Conditions: SK-BR-3. An outline of the steps: (§2)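 BT-474 cells (RPMI-1640) and SKBR-3 cells (McCoy's), each with 10% FBS and insulin, plated in triplicate flasks and treated after 24 h with 0.4 μM compound or left untreated at 37 °C, 5% CO2. Lysates made with protease and phosphatase inhibitors; 40 μg protein run on 10% SDS-PAGE. Blots probed with p-HER2 antibody (1:3000, 15 h, 4 °C), detected by ECL; total HER2 blotted with an anti-ECD antibody.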
A general note: A western blot detects proteins with antibodies after separation by electrophoresis.

Data set [6] has the same target. Put plainly: Inhibition of HER2 kinase domain phosphorylation in human SKBR3 cells at 0.4 uM by Western blot analysis. Conditions: SK-BR-3, TDE = time-dependent effect. The format is cell-based. An outline of the steps: as §2
For data set [7] the target is unchanged. As to the kind of experiment: Binding affinity to HER2 extracellular domain in human SKBR3 cells assessed as inhibition of HER3 binding at 0.8 uM after 24 hrs by confocal microscopy-based proximity ligation assay. The format is cell-based. Conditions: SK-BR-3. A digest of the protocol: (§3)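 SKBR-3 cells seeded at 5 × 10^4 per chamber well and grown 24 h at 37 °C, then treated 24 h. Cells fixed in ice-cold methanol at −20 °C and blocked in 5% BSA 1 h. Primary antibodies anti-HER2 (rabbit) and anti-HER3 (mouse), each 1:400, applied overnight at 4 °C. Duolink PLA probes, ligation and amplification at 37 °C, then confocal imaging of red heterodimer spots.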

The target is the same in data set [8]. As to the kind of experiment: Inhibition of HER2 kinase domain phosphorylation in human BT474 cells at 0.4 uM by Western blot analysis. The format is cell-based. Conditions: BT-474, TDE = time-dependent effect. A digest of the protocol: as §2
Data set [9] has the same target. Put plainly: Inhibition of HER2 kinase domain phosphorylation in human BT474 cells at 0.4 uM after 18 hrs by Western blot analysis. The format is cell-based. Conditions: BT-474. A digest of the protocol: as §2
Data set [10] has the same target. As to the kind of experiment: Binding affinity to HER2 extracellular domain in human SKBR3 cells assessed as inhibition of HER3 binding at 0.5 uM after 24 hrs by confocal microscopy-based proximity ligation assay. The format is cell-based. Conditions: SK-BR-3. An outline of the steps: as §3

As to `Cc1cc(C)n2c1C=C1C=CC(CCCCC(=O)N[C@@H](CCCNC(=N)N)C(=O)NC(CC(=O)N[C@@H](Cc3ccccc3)C(=O)O)c3cccc4ccccc34)=[N+]1[B-]2(F)F` (stereo not given in full), the figures for the Drug uptake entry in [1], in data set [2] and in data set [3] were “Active”, “Active” and “tde”, respectively.
In the case of `N=C(N)NCCC[C@H](N)C(=O)NC(CC(=O)N[C@@H](Cc1ccccc1)C(=O)O)c1cccc2ccccc12` (stereo not given in full), the inhibition result in data set [4], in data set [5], in data set [7] and in [9] was “Active” throughout. The inhibition result in data set [6] and in [8] was “tde” each time. Moreover, the inhibition result in [10] was “inactive”.

The values above are taken from ChEMBL document CHEMBL2401612, “Design, synthesis and characterization of peptidomimetic conjugate of BODIPY targeting HER2 protein extracellular domain” (Eur J Med Chem, 2013).
